Source: ChEMBL document CHEMBL1146340, “Synthesis of the 5-phosphono-pent-2-en-1-yl nucleosides: a new class of antiviral acyclic nucleoside phosphonates” (Bioorg Med Chem, 2007)

What was measured:
[1] = Cytotoxicity against human MRC5 cells by neutral red uptake assay; type: cell-based
Outline: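 MRC-5 human lung fibroblasts seeded at 2.5 x 10^4 cells/well and incubated 24 h. Medium then replaced with MEM plus 2% FBS. Drug diluted serially 5-fold from 100 μM to 0.03 μM and exposed for 7 days. Cells stained with neutral red for 1 h, dye solubilized in 1% acetic acid/50% ethanol, OD read at 540 nm. CC50 (50% viability reduction) calculated; mean ± SD of 3 experiments.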

[2] = Specificity index, Ratio of CC50 for MCR5 cells to EC50 for HSV1; type: functional
Outline: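 Ratio of CC50 to EC50, both measured in MRC-5 human lung fibroblasts. […] CC50: neutral red uptake after 7 days, 5-fold dilutions from 100 μM to 0.03 μM, OD 540 nm; mean of 3 experiments.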

CCCCCCCCCCCCCCCCOCCCOP(=O)(O)CC/C=C\Cn1cnc2c(N)ncnc21
CC50 [1]: 17.3 µM
Selectivity index [2]: 0.96

Nc1ccn(C/C=C\CCP(=O)(O)O)c(=O)n1
CC50 [1]: > 100 µM

CCCCCCCCCCCCCCCCOCCCOP(=O)(O)CC/C=C\Cn1cc(C)c(=O)[nH]c1=O
CC50 [1]: 7.4 µM
Selectivity index [2]: 8.22

CCCCCCCCCCCCCCCCOCCCOP(=O)(O)CC/C=C\Cn1ccc(=O)[nH]c1=O
CC50 [1]: 51 µM

Nc1ncnc2c1ncn2C/C=C\CCP(=O)(O)O
CC50 [1]: > 100 µM

CCCCCCCCCCCCCCCCOCCCOP(=O)(O)CC/C=C\Cn1cnc2c(=O)nc(N)[nH]c21
CC50 [1]: 12.2 µM
Selectivity index [2]: 2.1

O=c1nc(O)ccn1C/C=C\CCP(=O)(O)O
CC50 [1]: > 100 µM

CCCCCCCCCCCCCCCCOCCCOP(=O)(O)CC/C=C\Cn1ccc(N)nc1=O
CC50 [1]: 11.2 µM
Selectivity index [2]: 2.38

Cc1cn(C/C=C\CCP(=O)(O)O)c(=O)[nH]c1=O
CC50 [1]: > 100 µM

Nc1nc(=O)c2ncn(C/C=C\CCP(=O)(O)O)c2[nH]1
CC50 [1]: > 100 µM
